B1: tRNA (parent)
chain: GUUCCGUUGGCGUAAUGGUAACGCGUCUCCCUCCUAAGGAGAAGACUGCGGGUUCGAGUCCCGUACGGAACG

This sample holds only a part of the variants without activity.

In the data set the parent is B1. The data set is described as follows: yeast fitness relative to wild type (ratio to wild type); higher = fitter; tRNA-Arg(CCU), competitive growth, 37 C, YPD. A digest of the protocol: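 Amplicons of the tRNA-Arg(CCU) gene were sequenced, 100-nucleotide paired-end, from the start population and from each end population of a pooled yeast competition. The competition, in six parallel replicates, lasted 24 hours in YPD at 37°C. Fitness relative to wild type was calculated from changes in genotype frequencies. Genotypes had to have ≥ 100 starting reads, and estimates < 0.5 were set to 0.5.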
Turning to GUUCCGUUGGUGUAAUGGUAACGGGUCUCCCUCCUAAGGAGAAGACUGCGGGUUCGAGUCCCGUACGGAACG, the yeast fitness came to 0.614.
As for GUUCCGUUGGUGUAAUGGUAACGGGUCUUCCUCCUAAGGAGAAGACUGCAGGUUCGACUCCCAUAUGGAACG, the figure is not above 0.5; as for GUUCCGUUGGUGUAAUGGUAAUGCGUCUCCCUCCUAAGGAGAAGACUGCGGGUUCGUGUCCCGUACGGACCG, not above 0.5; as for GUUCCGUUGGUGUAAUGGUAACGCGUGUCCCUCCUAAGGAGAAGACUCGGGGUUCGAGUCCCGUACGGAACG, not above 0.5.
As for GUUCCGUUGGUGUAAUGGUAACGGGUCUCCCUCCUAAGGAGAAGACUGCGGGUUCGAGUCACGUACGGAACG, the figure is 0.569; as for GUUCCGUUGGUGUAAUGGUAAGGCGUCUCCCUCCUGAGGAGAAGACUGCGGGUUCGAGUCCCGUUCGGAACG, 0.554.
On to GUUCCGUUGGUGUAAUGGUAACGCGUUUCCAUCCCAAGGAGAAGACUGCGGGUUCGAGUGCCGUACGGACCG, for which the yeast fitness is not above 0.5.
As for GUUCCGUUGGUGUAAUGGUAAAGGGUCUCCCUCCUGAGCAGAAGACUGCGGGUUUGAGUCCCGUAUGGAACG, the figure is not above 0.5; as for GUUCCGUUGGUGUAAUGGUAAUGCGUCUCCCUCCUAAGGAGAAGACUGCGGGUUCGUGUCCCGUACGGAACG, 0.512; as for GUUCCGUUGGUGUAAUGGUAAUGCGUCUCCCUCCUAAGGAGAAGACUGCGGGUUCGAAUCCCGUAUGGAACG, 0.532.
Then GUUCCGUUGGUGUAAUGGUAACGAGUCUCCCUCUUAUGCUGAAGACUGCGGAUUGGAGUCCCGUACGGAACG, with not above 0.5; and GUUCCGUUGGUGUAAUGGUAACGGGUCUCCCUCCUAAGGAGAAGACUGCUGGUUCGAGUCCCCUACAGAACG, with not above 0.5.
Then GUUCCGUUGGUGUAAUGGUAAGGCGUCUCCCUUCUAAGGAGAAGACUGCGGGUUCGAGUCCCGUACGGAACG, with not above 0.5; and GUUCCGUUGGUGUAAUGGUAACGCGUGUCCCUCCUAAGGAGAAGACUGCGGGUUUGAGUCCCGUAAGGAACG, with not above 0.5.
In the case of GUUCCGUUGGUGUAAUGGUAAGGCGUCUCCCUCCUAAGGAGAAGACUGCGGGUUCGAGUCCCGUGCGGAACG, the yeast fitness was found to be 0.731.
Turning to GUUCCGUUGGUGUAAUGGUAAUGUGUCUCCCUCCUAAGGAAAAGACUGCGGGUUCGAGUCCCGUCCGGAACG, the yeast fitness is not above 0.5.
As for GUUCCGUUGGUGUAAUGGUAAUGCGUCUGCCUCUUAAGGAGAAGACUCCGGGUUCGGGUCCCGUACGGAACG, the figure is not above 0.5; as for GUUCCGUUGGUGUAAUGGUAACGCGUAUCCCUCCUAAGGAGAAGACUGCGCGUUCCAGUCCCGUACGGAACG, not above 0.5.
With GUUCCGUUGGUGUAAUGGUAAUGCGUCUCCCUCCUAAGGAGAACACUGCGGGUUCGAGUCCUGUACGGAACG, the yeast fitness was not above 0.5.
As for GUUCCGUUGGUGUAAUGGUAAGGCGUCUGCCUCCUAAGGAAAAGACUGCGGGUACGAGUCCCGGACGGAACG, the yeast fitness was not above 0.5.
As for GUUCCGUUGGUGUAAUGGUAAUGCGUCUCCCUCCUAAGGAGAAGACUGCGGGUUUGAGUCCCGUACGGAACG, the yeast fitness turned out to be 0.681.
For GUUCCGUUGGUGUAAUGGUAACGUGUCUCCCUCCUAAGGAGAACACUGAGGGUUCGAGUCCCGUACGGCACG, the yeast fitness is not above 0.5.
In the case of GUUCCGUUGGUGUAAUGGUAACGGGUCUCCCUCCUAAGGAGAAGACUGCGGGUUCGAGUCCCGUACGGAUCG, the yeast fitness turned out to be 0.557.
As to GUUCCGUUGGUGUAAUGGUAAGGCGUCUCCCUCCUAAGGAGAAGACUGCGGGUUCGAAUCUCGUACGGAACG, the yeast fitness came out at 0.608.
As to GUUCCGUUGGUGUAAUGGUAACGCGUGUCCCUCCUAAGGAGAAGACUGCGGGUUCGAGUCCCGUACGGAACG, the yeast fitness was determined as 0.703.
Then GUUCCGUUGGUGUAAUGGUAACGCGUUUCCCUCCUAAGGAGAAGACUGCGGGUUCGAGUCCCGUACGGAACG, with 0.906; and GUUCCGUUGGUGUAAUGGUAAGGCGUCUCCCUCCUAAGGAGAAGACUGCGGGUUCGUGUCCCGUACGGAACG, with not above 0.5; and GUUCCGUUGGUGUAAUGGUAAGGCGUCUCCCUCCUAAGGAGAAGACUGCGGGUUCGGGUCCCGUACGGAACG, with 0.586.
In the case of GUUCCGUUGGUGUAAUGGUAACGGGUCUCCCUCCUAAGGAGAAGACUGCGGGUUCGAGUCCGGUACGGAACG, the yeast fitness was not above 0.5.
Consider GUUCCGUUGGUGUAAUGGUAACGUGUCUCCCUCCUAAGGAGAAGACUGAGGGUUCGAGUCCAGUACGGAACG, for which the yeast fitness is not above 0.5.
For GUUCCGUUGGUGUAAUGGUAAGGCGUCUCCCUCCUAAGGAGAAGACUGCGGGUUCGAGUCCCGUACGGCACG, the yeast fitness is 0.653.
Take GUUCCGUUGGUGUAAUGGUAACGGGUCUCCCUCCUAAGGAGAAGACUGCGGGUUCGAGUCCCCUACAGAACG: the yeast fitness came to 0.568.
Regarding GUUCCGUUGGUGUAAUGGUAACGGGUCUCCCUACUAAGGCGAAGACUGCCGGUUCGAGUCCCGUACGGAACG, the yeast fitness was not above 0.5.
As to GUUCCGUUGGUGUAAUGGUAACGCGUUUCCCUCCUAAGGAGAAGCCUGCGGGUUCGCGUCCCGUACGGAACG, the yeast fitness is not above 0.5.
For the variant GUUCCGUUGGUGUAAUGGUAACGUGUCUCCCUCGUAAGGAGAAGACUGCGGGUUCGAGUCCCGUACGGAACG, the yeast fitness was not above 0.5.
Regarding GUUCCGUUGGUGUAAUGGUAACGCGUUUCCAUCCUAAGGAGGAGACUGGGAGUUCGAGUCCCGUACGGAACG, the yeast fitness is not above 0.5.
On to GUUCCGUUGGUGUAAUGGUAAUGCGUCUCCCUCCUAAGGAGAAGACUGCGGGUUCGAGUCCCGUACGGAACG, for which the yeast fitness stood at 0.855.
Consider GUUCCGUUGGUGUAAUGGUAAGGCGUCUCCCUCCUAAGGAGAAGACUGCGGGUUCGAGUCCCGUACGGAACG, for which the yeast fitness stood at 0.875.
Then GUUCCGUUGGUGUAAUGGUAAGGCGUCUCCCUCCUAAGGAGAAGACUGCGGGUUCGAGUCCUGUACGGACCG, with not above 0.5.
As for GUUCCGUUGGUGUAAUGGUAACGCGUAUCCCUCCUAAGGAGAAGAAUGCGGGUUCGAGUCCCGUACGGAUCG, the figure is not above 0.5; as for GUUCCGUUGGUGUAAUGGUAAAGCGUCUGCCUUCUAAGGAGAAGACUGCGGGUUCGAGUCCCGUACGGAACG, 0.519.
As for GUUCCGUUGGUGUAAUGGUAAGGCGUCUCCCUCCUAAGGAGAAGACUGCGGCUUCUAGUCCCGUACGGAACG, the yeast fitness was not above 0.5.
As for GUUCCGUUGGUGUAAUGGUAAGGCGUCUCCCUCCUAAGGAGAAGACUGCGGGUUCGAGUCCCGUACGGAUCG, the figure is 0.722; as for GUUCCGUUGGUGUAAUGGUAACGCGUAUCCCUCCUAAGGAGAAGACUACGGGAUCGAGUCUCGUACGGAACG, not above 0.5.
Then GUUCCGUUGGUGUAAUGGUAACGUGUCUCCCUCGUAAGGAGAAGACUGCGGGUUCGAGUCCCGAACGGAACG, with not above 0.5.
As for GUUCCGUUGGUGUAAUGGUAACGGGUCUCCCUCCUAAGGAGAAGACAGCGGGUUCGAGUCCCGUACGGAACG, the figure is 0.565; as for GUUCCGUUGGUGUAAUGGUAACGCGUAUCCCUCCUAAGGAGAAGACUGCGGAUUCGAGUCCCGUACGGAACG, not above 0.5; as for GUUCCGUUGGUGUAAUGGUAACGCGUGUGCCUCCUAAGGAGAAGACUGUGGGUUCGAGUCCCCUACGGAACG, not above 0.5.
With GUUCCGUUGGUGUAAUGGUAACGGGUGUCCCUCCUAAGGAGAAGACUGCGGGUUCGAGUCCCGUACGGAACG, the yeast fitness was not above 0.5.
As to GUUCCGUUGGUGUAAUGGUAAGGCGUCUCCCUCCUAAGGCAAAGACAGCGGGCUCGAGUCCCGUACCGAACG, the yeast fitness was not above 0.5.
As for GUUCCGUUGGUGUAAUGGUAAUGCGUCUCCCUCCUAAGGAGAAGACUGCGGGUUCGAGUCCCGUACAGAACG, the figure is 0.586.
For GUUCCGUUGGUGUAAUGGUAACGUGUCUCCCUCCUAAGGAGAAGACUGCGGGAUCGAGUCCCGUAUGGAACG, the yeast fitness was not above 0.5.
As to GUUCCGUUGGUGUAAUGGUAACGUGUCUCCCUCCUAAGGAGAAGGGUGCGGGUUGGAGUCCCGUACGGAACG, the yeast fitness is not above 0.5.
For GUUCCGUUGGUGUAAUGGUAACGAGUCUCCCUCCUAAGGAGAAGACUGCGGGUUCGAGUCCCGUACGGAUCG, the yeast fitness is not above 0.5.
With GUUCCGUUGGUGUAAUGGUAACGGGUCUCCCUCCUAAGGAGAAGCCUGCGGGUUCGAGUACCGUACGUAACG, the yeast fitness was not above 0.5.
In the case of GUUCCGUUGGUGUAAUGGUAACGCGUUUCCUUCCUCAGGAGAACGCUGCGGGUUCCAGUCCCGUACGGAUCG, the yeast fitness was not above 0.5.
Then GUUCCGUUGGUGUAAUGGUAAGGCGUCUGCCUCCUAAGGAAAAGACUGCGGGUACGAGUCCCGUACGGAACG, with not above 0.5.
As for GUUCCGUUGGUGUAAUGGUAACGUGUCUCCCUCUUAAGGAGAAGACUGCGGGUUCGAGUCUCGUACGGAACG, the figure is not above 0.5.
Then GUUCCGUUGGUGUAAUGGUAACGCGUUUACCUGCUAAGGAGAAGACUGCGGGUUCGAGUCCCGUAAGGAACG, with not above 0.5; and GUUCCGUUGGUGUAAUGGUAAUGCGUCUCCCUCCUAAGGCGAAGACUGCGGGUUCGAGUCCCGUACGGAACG, with 0.558.
GUUCCGUUGGUGUAAUGGUAAAGCGUCUGCCUUCUAAGGAGAAGACUGCGGGUUCCAGUCCCGUACGGAACG: the yeast fitness is not above 0.5.
Then GUUCCGUUGGUGUAAUGGUAACGGGUCUCCCUACUAAGGCGAAGACUGCGGGUUCGAGUCCCGUUCGGAACG, with 0.641; and GUUCCGUUGGUGUAAUGGUAACGUGUCUCCCUCCUAAGGAGAACACUGAGGGUUCGAGUCCCGUACGGAACG, with not above 0.5.
As for GUUCCGUUGGUGUAAUGGUAACGGGUCUCCCUCCUAAGGAGGAGACUGCGGGUUCGAGUCCCGUACGGAACG, the figure is not above 0.5; as for GUUCCGUUGGUGUAAUGGUAACGUGUCUCUCUCCUAAGGAGAAGACUGCGGGUUCGCGUCCCCUACGGAACG, not above 0.5; as for GUUCCGUUGGUGUAAUGGUAAGGCGUCUCCCUCCUACGGAGGAAACUGCGGGUUCGAGUCCCGUACGGAACG, not above 0.5.
Consider GUUCCGUUGGUGUAAUGGUAAUGCGUCUCCCUCCUAAGGAGAAGACUCCGGGUGUGAGUCCCGUACGGAACG, for which the yeast fitness was not above 0.5.
In the case of GUUCCGUUGGUGUAAUGGUAACGCGUAUCCCUCCUAAGGAGAAGACUGCAGGUUCGAGUCCCGUACGGUACG, the yeast fitness was not above 0.5.
As for GUUCCGUUGGUGUAAUGGUAACGAGUCUCCUUUCUAUGGAGAAGACUACGGGUUCGAGUCCCGUACAGAACG, the figure is not above 0.5; as for GUUCCGUUGGUGUAAUGGUAACGCGUGUCCCUCCUAAGGAGCAGACUGCGGGUUCGAGUCCCGUACGAAACG, not above 0.5.
GUUCCGUUGGUGUAAUGGUAACGCGUAUACCUCCUAUGGAGAAGUCUGCGGGUUCGAGUCCCGUACGGAACG: the yeast fitness amounted to 0.54.
For GUUCCGUUGGUGUAAUGGUAACGCGUUUCCUUCCUAGGGAGUAGACUCUGGGUUCGAGUCCCGUACGGAACG, the yeast fitness stood at 0.54.
Consider GUUCCGUUGGUGUAAUGGUAAUGUGUCUCCCUCCUAAGGAGAAGACUGCGGGUUCGAGUCCCGUACGGAACG, for which the yeast fitness was found to be 0.56.
In the case of GUUCCGUUGGUGUAAUGGUAACGCGUGUCCCUCCUAAGGAGAAGACUGCGGGUUCGAGUCCUGUUCGGAACG, the yeast fitness was not above 0.5.
Then GUUCCGUUGGUGUAAUGGUAAGGCGUCUCCCUCCUAAGGAGGAGACUGCGGGUUCGAGCCCCGUACGGAACG, with not above 0.5.
